Test results reported in ChEMBL document CHEMBL1148966, “Cytotoxic steroidal saponins from Polygonatum zanlanscianense” (J Nat Prod, 2004).
Values after ≈ are worked out from the molar mass of the structure shown.

Tested on: HeLa
Test: Cytotoxicity against human HeLa cells after 72 hrs by MTT assay
Assay type: functional, cell-based
Procedure, shortened: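 HeLa cells in 96-well microplates; viability by MTT colorimetric assay, optical density read at 570 nm on a plate reader; IC50 reported in µg/mL. Cisplatin run as positive control.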

Compound	IC50 [µg/mL]
C[C@@H]1O[C@@H](O[C@H]2[C@H](O[C@H]3CC[C@@]4(C)C(=CC[C@H]5[C@@H]6C[C@@H]7O[C@]8(CC[C@@H](CO)CO8)[C@@H](C)[C@@H]7[C@@]6(C)CC[C@@H]54)C3)O[C@H](CO)[C@@H](O[C@@H]3O[C@@H](C)[C@H](O)[C@@H](O)[C@H]3O)[C@@H]2O)[C@H](O)[C@H](O)[C@H]1O	3.62 (≈ 4.09 µM)
C[C@H]1[C@H]2[C@H](C[C@H]3[C@@H]4CC=C5C[C@@H](O[C@@H]6O[C@H](CO)[C@H](O[C@@H]7O[C@H](CO)[C@@H](O)[C@H](O)[C@H]7O)[C@H](O)[C@H]6O)CC[C@]5(C)[C@H]4CC(=O)[C@]23C)O[C@]12CC[C@@H](CO[C@@H]1O[C@H](CO)[C@@H](O)[C@H](O)[C@H]1O)CO2	5.13 (≈ 5.51 µM)
C[C@@H]1CC[C@@]2(OC1)O[C@H]1C[C@H]3[C@@H]4CC=C5C[C@@H](O[C@@H]6O[C@H](CO)[C@@H](O[C@@H]7OC[C@@H](O)[C@@H](O)[C@@H]7O)[C@H](O)[C@H]6O[C@@H]6O[C@@H](C)[C@H](O)[C@@H](O)[C@H]6O)CC[C@]5(C)[C@H]4CC[C@]3(C)[C@H]1[C@@H]2C	14.6 (≈ 17 µM)
C[C@H]1[C@H]2[C@H](C[C@H]3[C@@H]4CC=C5C[C@@H](O[C@@H]6O[C@H](CO)[C@H](O[C@@H]7O[C@H](CO)[C@@H](O)[C@H](O)[C@H]7O[C@@H]7O[C@H](CO)[C@@H](O)[C@H](O)[C@H]7O)[C@H](O)[C@H]6O)CC[C@]5(C)[C@H]4CC[C@]23C)O[C@]12CC[C@@H](CO)CO2	5.24 (≈ 5.71 µM)
CC1=CC(=O)CC(C)(C)[C@H]1CC[C@@H](C)O[C@@H]1O[C@H](CO[C@@H]2O[C@H](CO)[C@@H](O)[C@H](O)[C@H]2O)[C@@H](O)[C@H](O)[C@H]1O	20.1 (≈ 37.5 µM)
C[C@@H]1CC[C@@]2(OC1)O[C@H]1C[C@H]3[C@@H]4CC=C5C[C@@H](O[C@@H]6O[C@H](CO)[C@@H](O)[C@H](O[C@@H]7O[C@H](CO)[C@@H](O)[C@H](O)[C@H]7O)[C@H]6O[C@@H]6O[C@@H](C)[C@H](O)[C@@H](O)[C@H]6O)CC[C@]5(C)[C@H]4CC[C@]3(C)[C@H]1[C@@H]2C [GRACILLIN]	12.7 (≈ 14.4 µM)
C[C@@H]1CC[C@@]2(OC1)O[C@H]1C[C@H]3[C@@H]4CC=C5C[C@@H](O[C@@H]6O[C@H](CO)[C@@H](O)[C@H](O)[C@H]6O[C@@H]6O[C@@H](C)[C@H](O)[C@@H](O)[C@H]6O)CC[C@]5(C)[C@H]4CC[C@]3(C)[C@H]1[C@@H]2C [OPHIOPOGONIN C]	6.23 (≈ 8.62 µM)
C[C@@H]1CC[C@@]2(OC1)O[C@H]1C[C@H]3[C@@H]4CC=C5C[C@@H](O[C@@H]6O[C@H](CO)[C@@H](O[C@@H]7OC[C@@H](O)[C@@H](O[C@@H]8O[C@@H](C)[C@H](O[C@@H]9O[C@@H](C)[C@H](O)[C@@H](O)[C@H]9O)[C@@H](O)[C@H]8O)[C@@H]7O)[C@H](O)[C@H]6O[C@@H]6O[C@@H](C)[C@H](O)[C@@H](O)[C@H]6O)CC[C@]5(C)[C@H]4CC[C@]3(C)[C@H]1[C@@H]2C [PARISSAPONIN PB]	3.14 (≈ 2.74 µM)
C[C@H]1O[C@@H](O[C@H]2CC[C@@]3(C)C(=CC[C@H]4[C@@H]5C[C@@H]6O[C@]7(CC[C@@H](CO[C@@H]8O[C@H](CO)[C@@H](O)[C@H](O)[C@H]8O)CO7)[C@@H](C)[C@@H]6[C@@]5(C)C(=O)C[C@@H]43)C2)[C@H](O)[C@@H](O)[C@H]1O[C@@H]1O[C@H](CO)[C@@H](O)[C@H](O)[C@H]1O [POLYGONATOSIDE A]	5.06 (≈ 5.53 µM)
C[C@H]1O[C@@H](O[C@H]2CC[C@@]3(C)C(=CC[C@H]4[C@@H]5C[C@@H]6O[C@@]7(OC[C@H](CO)C[C@@H]7O)[C@@H](C)[C@@H]6[C@@]5(C)C(=O)C[C@@H]43)C2)[C@H](O)[C@@H](O)[C@H]1O[C@@H]1O[C@H](CO)[C@@H](O)[C@H](O)[C@H]1O [POLYGONATOSIDE C]	7.45 (≈ 9.69 µM)
C[C@@H]1O[C@@H](O[C@H]2[C@H](O)[C@@H](O)[C@H](O[C@H]3CC[C@@]4(C)C(=CC[C@H]5[C@@H]6C[C@@H]7O[C@]8(CC[C@@H](CO[C@@H]9O[C@H](CO)[C@@H](O)[C@H](O)[C@H]9O)CO8)[C@@H](C)[C@@H]7[C@@]6(C)CC[C@@H]54)C3)O[C@@H]2CO)[C@H](O)[C@H](O)[C@H]1O [POLYGONATOSIDE D]	5.83 (≈ 6.47 µM)
